pIC50: −log10 of the molar value.
What was measured:
[1] = target: T1, Aldo-keto reductase family 1 member A1 (Rattus norvegicus) (UniProt P51635); assay: Inhibition of rat kidney aldehyde reductase at 0.1 mM after 20 mins by spectrometric analysis
T1 sequence (whole entry): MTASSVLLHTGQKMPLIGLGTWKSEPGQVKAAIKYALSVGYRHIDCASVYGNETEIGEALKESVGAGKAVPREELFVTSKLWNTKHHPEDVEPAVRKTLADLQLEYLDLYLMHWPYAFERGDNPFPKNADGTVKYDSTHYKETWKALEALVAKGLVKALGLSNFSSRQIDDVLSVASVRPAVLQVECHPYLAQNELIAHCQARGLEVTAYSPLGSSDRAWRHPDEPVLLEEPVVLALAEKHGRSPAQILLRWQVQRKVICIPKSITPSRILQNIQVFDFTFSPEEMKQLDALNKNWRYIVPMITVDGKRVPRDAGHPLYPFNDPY

[2] = target: Aldo-keto reductase family 1 member B1 (Rattus norvegicus, UniProt P07943); assay: Inhibition of aldose reductase in Fischer-344 rat lens homogenate by spectrometric analysis
[3] = target: Aldo-keto reductase family 1 member B1 (Rattus norvegicus) (UniProt P07943); assay: Inhibition of aldose reductase in Fischer-344 rat lens homogenate at 0.1 mM by spectrometric analysis
[4] = Antioxidant activity against AAPH-induced lipid peroxidation in unilamellar DOPC liposomes after 80 mins by thiocyanate reagent method; assay type: functional
Outline: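 DOPC unilamellar liposomes (final 0.8 mM, phosphate buffer 20 mM pH 7.4) incubated with test compound (10–300 µM range stated) and AAPH (final 10 mM) at 50 °C for 80 min. Aliquots extracted with ice-cold CHCl3/MeOH (2:1) containing BHT. Lipid hydroperoxide determined by thiocyanate method, absorbance at 500 nm, quantified against cumene hydroperoxide calibration curve. Triplicate.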

[5] = tested on: Radical scavenging activity; assay: Antioxidant activity assessed as DPPH radical scavenging activity at 0.2 mM; assay type: functional
Outline: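 Compounds in absolute ethanol added to an equal volume of ethanolic DPPH to give final 0.2–0.0125 mM compound and 0.2 mM DPPH. Continual absorbance decrease at 517 nm followed. Trolox reference. Triplicate.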

Row | SMILES | inhibition [1] | pIC50 [2] | inhibition [3] | pIC50 [4] | Activity [5]
1 | O=C(c1ccccc1)c1ccn(Cc2nn[nH]n2)c1 | 23% |  | 40% |  | 
2 | O=C(c1ccccc1)c1ccn(CCc2nn[nH]n2)c1 | 41% |  | 6% |  | 
3 | O=C(c1ccccc1)c1cccn1-c1nn[nH]n1 | 18% | 4.70 |  | < 3.52 | 10%
4 | O=C(c1ccccc1)c1ccn(-c2nn[nH]n2)c1 | 18% | 4.74 |  | < 3.52 | 10%
5 | Cc1c(C)c2c(c(C)c1O)CCC(C)(C(=O)O)O2 (stereo not drawn) [TROLOX] |  |  |  | 4.03 | 98%

Now from value to compound, other results behind:

Row | inhibition [1] | pIC50 [2] | inhibition [3] | pIC50 [4] | SMILES | Activity [5]
6 | 20% | 5.01 |  |  | O=C(O)CCn1ccc(C(=O)c2ccccc2)c1 | 
7 | 35% |  | 41% |  | O=C(c1ccccc1)c1ccn(CCCc2nn[nH]n2)c1 | 
8 | 22% | 5.22 |  |  | O=C(O)CCCn1ccc(C(=O)c2ccccc2)c1 | 
9 | 34% |  |  | < 3.52 | O=C(O)Cn1ccc(C(=O)c2ccccc2)c1 | 10%

Source: ChEMBL document CHEMBL1157655, “Design and synthesis of novel series of pyrrole based chemotypes and their evaluation as selective aldose reductase inhibitors. A case of bioisosterism between a carboxylic acid moiety and that of a tetrazole” (Bioorg Med Chem, 2010)
